In experiment [1] the test system is Leishmania tropica. The experiment is described as follows: Percentage of growth inhibition of wild type Leishmania tropica lines at 3 uM; Value ranges from 0 to 6%. In kind it is functional. Summed up:
(§1)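 Intrinsic toxicity on the wild-type L. tropica LRC clone, with no DNM present. Log-phase promastigotes were plated at 3 × 10⁵ cells/well in RPMI 1640-modified medium with 20% FBS, with sesquiterpene diluted from DMSO stocks, for 72 h at 28 °C. MTT was added for 4 h, then 20% SDS, and A540 read. Percent growth inhibition is taken against untreated control absorbance.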

Experiment [2] has as its system Leishmania tropica. Put plainly: Percentage of growth inhibition of multidrug resistance Leishmania tropica Lines at 1 uM. Format: functional. Summed up: (§2)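 Log-phase MDR promastigotes were plated at 3 × 10⁵ cells/well in RPMI 1640-modified medium with 20% FBS and 150 µM DNM. Sesquiterpenes (DMSO stocks diluted in medium) were added and cells kept 72 h at 28 °C. MTT was added for 4 h, formazan dissolved in 20% SDS and A540 read. Growth inhibition is relative to DNM-treated controls without modulator.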

The subject of experiment [3] is Leishmania tropica. Put plainly: Percentage of growth inhibition of multidrug resistance Leishmania tropica Lines at 3 uM. In kind it is functional. Summed up:
as §2

Experiment [4] relates to Leishmania tropica. Put plainly: Percentage of growth inhibition of multidrug resistance Leishmania tropica Lines at 15 uM. In kind it is functional. Summed up: as §2
Experiment [5] has as its system Leishmania tropica. Put plainly: Percentage of growth inhibition of multidrug resistance Leishmania tropica Lines at 7 uM; Value ranges from 0 to 6%. In kind it is functional. The method, boiled down:
as §2

Experiment [6] has as its system Leishmania tropica. The experiment is described as follows: (§3) Percentage of growth inhibition of wild type Leishmania tropica lines at 15 uM. In kind it is functional. Summed up: as §1
The subject of experiment [7] is Leishmania tropica. The experiment is described as follows: Percentage of growth inhibition of wild type Leishmania tropica lines at 7 uM; Value ranges from 0 to 6%. Format: functional. The method, boiled down:
as §1

Experiment [8] has as its system Leishmania tropica. The experiment is described as follows: Percent growth inhibition of wild type Leishmania tropica at 1 uM. Format: functional. Summed up:
as §1

The test system of experiment [9] is Leishmania tropica. Put plainly: Percentage of growth inhibition of multidrug resistance Leishmania tropica Lines at 1 uM. In kind it is functional. The method, boiled down:
as §2

The test system of experiment [10] is Leishmania tropica. Put plainly: Concentration required to inhibit the growth of multidrug resistance Leishmania tropica Line in the presence of DNM at 15 uM. In kind it is functional, organism-based.
Experiment [11] deals with Leishmania tropica. Put plainly: Percentage of growth inhibition of wild type Leishmania tropica Lines at 7 uM. In kind it is functional. Summed up: (§4)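 WT L. tropica LRC-strain promastigotes (log phase, RPMI 1640-modified medium + 20% heat-inactivated FBS, 28 °C) seeded at 3 × 10⁵ cells/well and exposed without DNM to sesquiterpenes diluted from DMSO stocks. After 72 h at 28 °C, MTT (5 mg/mL in PBS) was added for 4 h, formazan dissolved in 20% SDS, A540 read. Growth inhibition (%) calculated relative to untreated control absorbance.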

In experiment [12] the test system is Leishmania tropica. The experiment is described as follows: Percentage of growth inhibition of wild type Leishmania tropica Lines at 3 uM. Format: functional. Summed up: as §1
Experiment [13] relates to Leishmania tropica. The experiment is described as follows: Ratio of IC50 of the multidrug resistance Leishmania tropica Line to that of IC50 of the wild type line at 7 uM. Format: functional. Summed up:
(§5)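 Resistance index is the DNM IC50 in the MDR L. tropica line divided by the DNM IC50 in the wild-type line. MDR IC50s were obtained with sesquiterpene at 7 or 15 µM. Growth was read by 72 h MTT assay at 28 °C. Data are from three independent experiments.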

Experiment [14] deals with Leishmania tropica. The experiment is described as follows: Ratio of IC50 of the multidrug resistance Leishmania tropica Line to that of IC50 of the wild type line at 15 uM. In kind it is functional. Summed up:
as §5

Experiment [15] relates to Leishmania tropica. The experiment is described as follows: Percentage of growth inhibition of multidrug resistance Leishmania tropica Lines at 7 uM. Format: functional. Summed up: as §2
In experiment [16] the test system is Leishmania tropica. Put plainly: Percentage of growth inhibition of multidrug resistance Leishmania tropica Lines at 3 uM. Format: functional. Summed up:
as §2

Experiment [17] deals with Leishmania tropica. Put plainly: Concentration required to inhibit the growth of multidrug resistance Leishmania tropica Line in the presence of DNM at 7 uM. Format: functional, organism-based.
Experiment [18] deals with Leishmania tropica. Described as §3. Format: functional. Summed up:
as §4
This is another data set of the same source.

For experiment [19], the system named is Leishmania tropica. Put plainly: Percentage of growth inhibition of wild type Leishmania tropica Lines at 7 uM. Format: functional. The method, boiled down:
as §1

Experiment [20] relates to Leishmania tropica. The experiment is described as follows: Percentage of growth inhibition of multidrug resistance Leishmania tropica Lines at 15 uM; Value ranges from 0 to 6%. In kind it is functional. Summed up: as §2
Experiment [21] has as its system Leishmania tropica. Put plainly: Percentage of growth inhibition of wild type Leishmania tropica Lines at 3 uM. Format: functional. Summed up:
as §4

`COc1ccc(C(=O)O[C@@H]2C3C[C@H](OC(=O)c4ccco4)[C@]4(C)[C@@H](OC(C)=O)[C@@H](OC(=O)c5ccccc5)C[C@](C)(O)C24OC3(C)C)cc1` (stereo partly drawn): the inhibition at 3 µM with Leishmania tropica [1] and in the experiment with Leishmania tropica [3] was 6% each time. For the same molecule, the inhibition at 1 µM in the experiment on Leishmania tropica [2] and in the experiment on Leishmania tropica [8] was less than 6% each time. The inhibition at 15 µM was 11.8% in the experiment with Leishmania tropica [4] and less than 6% in the experiment on Leishmania tropica [6]. In addition, the inhibition at 7 µM with Leishmania tropica [5] and with Leishmania tropica [7] was 6% each time.

As to `CC(=O)O[C@H]1C[C@](C)(O)C23OC(C)(C)C(C[C@H](OC(=O)c4ccco4)[C@]2(C)[C@H]1OC(C)=O)[C@H]3OC(=O)c1ccco1` (stereo partly drawn), the inhibition at 1 µM was 24.5% with Leishmania tropica [9] and less than 6% with Leishmania tropica [8]. The half-maximal inhibitory concentration (IC50) was found to be 9 µM in the experiment with Leishmania tropica [10] and 30 µM with Leishmania tropica [17]. Further, the inhibition at 7 µM was determined as 9.7% in the experiment with Leishmania tropica [11] and 90.9% in the experiment on Leishmania tropica [15]. The inhibition at 3 µM is less than 6% in the experiment on Leishmania tropica [12] and 83.5% with Leishmania tropica [16]. The RI with Leishmania tropica [13] stood at 7.8; in the experiment on Leishmania tropica [14], 2.3. Besides, the inhibition at 15 µM in the experiment with Leishmania tropica [4] came out at 94.4%; with Leishmania tropica [18], 15.2%.

For the molecule `CC(=O)O[C@@H]1C2C[C@H](OC(=O)c3ccco3)[C@]3(C)[C@@H](OC(C)=O)[C@@H](OC(=O)c4ccco4)C[C@](C)(O)C13OC2(C)C` (stereo partly drawn), the figures for the inhibition at 3 µM in the experiment on Leishmania tropica [12] and in the experiment with Leishmania tropica [3] were less than 6% and 6%, respectively. Also, the inhibition at 1 µM in the experiment with Leishmania tropica [2] and in the experiment with Leishmania tropica [8] was less than 6% each time. The inhibition at 7 µM in the experiment with Leishmania tropica [5] was 6%; in the experiment with Leishmania tropica [19], less than 6%. The inhibition at 15 µM in the experiment with Leishmania tropica [6] is less than 6%; in the experiment on Leishmania tropica [20], 6%.

As to `CC(=O)O[C@H]1[C@@H](OC(=O)c2ccccc2)C[C@](C)(O)C23OC(C)(C)C(C[C@H](OC(=O)c4ccco4)[C@]12C)[C@H]3OC(=O)c1ccc([N+](=O)[O-])cc1` (stereo partly drawn), the inhibition at 1 µM is 6.4% in the experiment with Leishmania tropica [9] and less than 6% with Leishmania tropica [8]. Besides, the inhibition at 3 µM with Leishmania tropica [1] is 6%; in the experiment with Leishmania tropica [16], 13.5%. For the same molecule, the inhibition at 15 µM with Leishmania tropica [4] is 51.1%; in the experiment with Leishmania tropica [18] it was 10.8%. Further, the inhibition at 7 µM stood at 26.4% with Leishmania tropica [15] and 6% in the experiment with Leishmania tropica [7].

`CC(=O)OC[C@@]12[C@@H](OC(C)=O)[C@@H](OC(C)=O)[C@@H]3OC(=O)[C@H](C)[C@@H](C)c4ncccc4C(=O)OC[C@@]4(C)OC1([C@H](OC(C)=O)C4[C@H](OC(C)=O)[C@@H]2OC(C)=O)[C@@]3(C)O`: the inhibition at 3 µM with Leishmania tropica [12] and in the experiment on Leishmania tropica [3] was less than 6% each time. Also, the inhibition at 1 µM in the experiment with Leishmania tropica [2] and in the experiment on Leishmania tropica [8] was less than 6% in each case. The inhibition at 7 µM in the experiment on Leishmania tropica [5] was 6%; in the experiment on Leishmania tropica [19] it was less than 6%. In addition, the inhibition at 15 µM in the experiment with Leishmania tropica [6] was less than 6%; in the experiment on Leishmania tropica [20], 6%.

Turning to `CC(=O)OC[C@]12[C@@H](OC(=O)c3ccccc3)CC3[C@@H](OC(=O)c4ccccc4)C1(OC3(C)C)[C@@](C)(O)C[C@H](OC(C)=O)[C@@H]2OC(C)=O` (stereo partly drawn), the inhibition at 1 µM in the experiment with Leishmania tropica [9] is 18%; with Leishmania tropica [8], less than 6%. Moreover, the 50% inhibitory concentration (IC50) is 20 µM with Leishmania tropica [10] and 39 µM in the experiment on Leishmania tropica [17]. Besides, the inhibition at 7 µM with Leishmania tropica [11] came to 11%; in the experiment on Leishmania tropica [15], 89.9%. Further, the RI in the experiment with Leishmania tropica [13] came to 10.2; in the experiment with Leishmania tropica [14], 5.2. In addition, the inhibition at 15 µM in the experiment with Leishmania tropica [4] stood at 90.9%; in the experiment with Leishmania tropica [18] it was 15.2%. For the same molecule, the figures for the inhibition at 3 µM in the experiment on Leishmania tropica [21] and in the experiment on Leishmania tropica [16] were 6.9% and 77.5%, respectively.

Consider `CC(=O)OC[C@]12[C@@H](OC(=O)c3ccco3)CC3[C@@H](OC(=O)c4ccco4)C1(OC3(C)C)[C@@](C)(O)C[C@H](OC(C)=O)[C@@H]2OC(C)=O` (stereo partly drawn), for which the inhibition at 1 µM was 25.7% in the experiment with Leishmania tropica [9] and less than 6% with Leishmania tropica [8]. Moreover, the figures for the half-maximal inhibitory concentration (IC50) in the experiment with Leishmania tropica [10] and with Leishmania tropica [17] were 11 µM and 33.3 µM, respectively. Further, the inhibition at 3 µM in the experiment on Leishmania tropica [12] was less than 6%; in the experiment on Leishmania tropica [16], 79.6%. The RI worked out at 8.7 with Leishmania tropica [13] and 2.9 in the experiment on Leishmania tropica [14]. In addition, the inhibition at 15 µM was found to be 94.3% in the experiment with Leishmania tropica [4] and 7.2% in the experiment on Leishmania tropica [18]. For the same molecule, the results for the inhibition at 7 µM in the experiment on Leishmania tropica [15] and in the experiment on Leishmania tropica [19] were 89.5% and less than 6%, respectively.

A word on the inhibition: it is the share of the control response that was lost under treatment. Lower therefore signals little suppression. The IC50 is the concentration that gives 50% inhibition.

For the origin of these results see ChEMBL document CHEMBL1148393, “SAR studies of dihydro-beta-agarofuran sesquiterpenes as inhibitors of the multidrug-resistance phenotype in a Leishmania tropica line overexpressing a P-glycoprotein-like transporter” (J Med Chem, 2004).
